# Screening data (PubChem)
# E coli RNAP: E. coli RNAP inhibitors, biochemical | DNA-directed RNA polymerase subunit beta (Escherichia coli (strain K12)), P0A8V2 | E. coli RNA polymerase, fluorescence transcription assay | inhibition, %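 (tested at 10 µM)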 | 0.2% of 62,000 active; in the data active means inhibition above about 20%;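 further: 0% = enzyme without compound and 100% = no enzyme blank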
# HER2 expr 66K: inhibitors of Her2 protein expression, primary screen, SKBR-3 cells, AlphaScreen, 66K library. Receptor tyrosine-protein kinase erbB-2 (Homo sapiens), P04626. SKBR-3 HER2 protein level, 18-24 h; active compounds read low. HER2 level % of control, % at 10 µM. 0.69% of 65,000 active. AID 645, 2007;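 active means HER2 level under 5% of the carrier-only control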;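 further: 100% = DMSO carrier and 0% = 500 nM PU-H71 HSP90 inhibitor; lower value means stronger loss of Her2 protein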
# AP complement: alternative complement pathway inhibitors, primary screen, biochemical, ELISA, human serum, orthogonally pooled compounds. LPS-coated ELISA, C3 deposition; tested in compound mixtures. inhibition, % at 5 µM. 0.08% of 62,000 active. AID 1235, 2008;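 active means inhibition above 30% in each of the two pooled mixtures holding the compound, so the lower value exceeds 30%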;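 further: 0% = serum in Mg-EGTA without compound and 100% = EDTA serum blank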
#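 Assay system: human serum alternative complement pathway, C3 deposition on LPS-coated wells; Dosing: 5 µM per compound in ten-compound mixtures; Detection: Anti-C3 ELISA, OD 450 nm; Buffer or medium: Mg2+-EGTA GVB++ buffer containing human serum at 1:15 dilution; Timing: 1 h at 37 °C; Replication: two different pools per compound.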
# SK-BR-3 tox 24h: SK-BR-3 proliferation inhibitors, primary screen, cell-based, human, 24 h; SK-BR-3 viability, CellTiter-Glo ATP luminescence; active compounds read low; viability, % at 10 µM; 0.47% of 41,000 active;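 active means viability at or below the median of all test compounds minus 3 SD, in both replicates if run twice, cut at about 45% in these data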;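 further: 100% = median untreated cell wells and 0% = median positive control drug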
# MMP13 inh: human MMP13 inhibitors, primary screen, biochemical, FRET peptide cleavage; MMP-13 fTHP FRET cleavage, Mca fluorescence; Collagenase 3 (Homo sapiens), P45452; 0.07% of 65,000 active; inhibition, % at 4 µM;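 active means inhibition above the mean of compound-free control plate wells plus 3 SD, cut at about 14% in these data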;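 further: 0% = DMSO wells and 100% = wells with reference MMP-13 inhibitor after basal subtraction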
# TNAP act mid DEA: human TNAP enzyme activators, primary screen, biochemical, luminescent, intermediate phosphate acceptor level; 64,000 tested, under 10 active; AID 813, 2007; activation factor at 20 µM; Alkaline phosphatase, tissue-nonspecific isozyme (Homo sapiens), P05186; purified TNAP, CDP-star luminescence, 100 mM DEA, 30 min; active compounds read high; scale: 0 levamisole-inhibited, 1 vehicle-only enzyme;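 active means activation factor of at least 2 at 20 µM, relative to controls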
# Target sequence (P05186 whole entry, looked up): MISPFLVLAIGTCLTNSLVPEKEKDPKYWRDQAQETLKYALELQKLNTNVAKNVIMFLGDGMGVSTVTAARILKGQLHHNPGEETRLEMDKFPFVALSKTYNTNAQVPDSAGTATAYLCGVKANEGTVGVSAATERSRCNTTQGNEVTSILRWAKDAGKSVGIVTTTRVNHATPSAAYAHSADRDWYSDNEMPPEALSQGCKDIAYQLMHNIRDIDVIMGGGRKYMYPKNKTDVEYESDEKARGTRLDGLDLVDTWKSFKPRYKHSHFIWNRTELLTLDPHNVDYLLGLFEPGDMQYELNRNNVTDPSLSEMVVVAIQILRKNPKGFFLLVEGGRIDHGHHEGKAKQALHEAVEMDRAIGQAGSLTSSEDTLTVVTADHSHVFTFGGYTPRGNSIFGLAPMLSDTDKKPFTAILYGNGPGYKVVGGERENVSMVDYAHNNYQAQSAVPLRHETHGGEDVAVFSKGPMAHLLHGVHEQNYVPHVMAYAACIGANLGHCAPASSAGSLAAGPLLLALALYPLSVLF
# An asterisk follows results filed as active; nt = no result given. Compounds with a hit are over-represented: about 1.2% of the library has one in this group of screens.
SMILES,E coli RNAP,HER2 expr 66K,AP complement,SK-BR-3 tox 24h,MMP13 inh,TNAP act mid DEA
O=C(NCc1ccc(Cl)cc1)C1CCCN(S(=O)(=O)c2cnc[nH]2)C1 (centres undefined),3.7,97.2,10.7,nt,1.4,0.9
CC#CCCCC(=O)Nc1cc(OC)nc(OC)n1,-2.3,-24.5*,-7.8,96.6,4.8,1
CN(C(=O)c1ccncc1)C1CC(C)(C)N(O)C(C)(C)C1,20.7*,90.2,-7.2,99.1,-6.5,0.9
CCN1C2=NCCCN2c2cc(C)c(C)cc21,-5.8,99.1,16.0,nt,-3.6,1
Cc1noc(C)c1C(=O)N1CCc2ccccc2C1,4.1,-16.0*,17.2,93.9,3.7,0.9
Cc1cccc(S(=O)(=O)c2c(N)n(Cc3ccco3)c3nc4ccccc4nc23)c1,-3.7,77.3,4.3,116.0,-215.2,0.9
CCOc1ccc(CC(=O)Nc2c(C(N)=O)oc3ccccc23)cc1OCC,-3.4,112.0,15.3,34.0*,1.2,0.9
Cn1c(-c2ccccc2)cc2c3no[n+]([O-])c3ccc21,-6.2,35.6,16.8,88.1,2.9,1
CC(C)N(C(=O)CSc1nnc(NC(=O)C2CCC2)s1)C(C)C,5.7,115.4,6.7,42.3*,3.5,1
CC(=O)Nc1nc2n(n1)C(c1ccccc1)C=C(c1ccccc1)N2 (centres undefined),3.0,105.8,5.8,104.2,-55.4,1
CCN1C(=O)/C(=C2\C=Cc3ccccc3N2CC)OC1=S,13.3,64.6,4.5,80.2,7.8,0.8
O=S(=O)(C/C(=C/CO)S(=O)(=O)c1ccccc1)c1ccccc1,9.5,-21.3*,5.9,154.0,8.1,0.9
c1ccc2c(N3CCCCC3)nc(N3CCCC3)nc2c1,nt,57.7,nt,nt,-11.0,nt
CCN1C(=S)SC(=O)C1=C1C=C(C)N(CCO)C(C)=C1,12.0,54.3,1.7,92.2,13.4,0.8
Cc1cc(C)c(NC(=O)CN2CCN3CCCC3C2)c(C)c1 (centres undefined),6.6,98.3,8.7,72.2,3.5,1
CCn1c(=O)c2cc(C(=O)N3CCN(C(=O)c4ccco4)CC3)sc2c2ccccc21,-3.0,67.6,5.2,nt,-28.4,1
CCN1C(=S)SC(=O)C1=C1C=C(C)N(CCOC)C(C)=C1,6.1,104.1,10.6,97.6,26.8*,0.8
COCCn1cnc2c(c1=O)c1nc3ccccc3nc1n2/N=C/c1cccc(OC)c1OC,10.4,-0.7*,2.7,72.1,-5.9,0.9
CC(C)(C)CC(=O)Nc1nnc(-c2cccs2)s1,8.7,68.7,-12.2,76.1,-21.4,1
CCOC(=O)N1CCN(C(=O)Cc2ccc(Cl)cc2)CC1,6.4,93.4,9.3,98.1,0.4,0.9
CCn1cc(S(=O)(=O)CC(=O)N2CCc3ccccc32)c2ccccc21,1.3,1.6*,12.0,nt,7.4,0.9
CCOC(=O)Cc1csc(NC(=O)COc2ccc(OC)cc2)n1,8.5,4.1*,5.6,nt,4.9,1
c1ccc(-c2nnc(-c3ccccn3)nn2)nc1,24.5*,55.0,7.0,99.5,-1.1,1.1
CCOP(=O)(c1ccccc1)C1(C#N)CCCC1 (centres undefined),5.7,101.3,nt,85.4,0.3,1
Cc1n[nH]c(C)c1S(=O)(=O)N(CC(=O)NC1CCCC1)c1ccc(C(C)C)cc1,5.1,95.0,3.7,nt,2.5,1
SMILES,E coli RNAP,HER2 expr 66K,AP complement,SK-BR-3 tox 24h,MMP13 inh,TNAP act mid DEA
CCN(CC)S(=O)(=O)c1ccc2c(c1)nc(SCc1nc3ccsc3c(=O)[nH]1)n2CC,nt,103.0,21.8,nt,2.6,0.8
O=C(Nc1ccc(S(=O)(=O)N2CCOCC2)cc1)c1ccc(Cl)cc1,3.1,94.7,5.3,nt,-3.1,1
O=C(OCc1c(Cl)cccc1Cl)c1cccnc1,10.6,107.2,15.9,86.9,2.0,0.9
CC(C)c1nnc(NC(=O)CCS(=O)(=O)c2nc(-c3cccs3)cc(C(F)(F)F)n2)s1,4.2,-19.0*,-0.6,92.0,-7.1,1
CC(C)N(Cc1nc(-c2ccccc2)no1)C(=O)CCCN1C(=O)c2ccccc2C1=O,6.9,101.2,13.9,83.6,4.1,0.9
O=S1(=O)C=C(Sc2nnc(-c3ccccc3)o2)c2ccccc21,11.2,-9.4*,2.0,1.4*,-2.4,0.9
COc1cc2c(cc1OC)CN(c1ccc(-c3ccccc3OC)nn1)CC2,10.1,-3.7*,45.3,85.9,-1.2,0.9
O=C(Nc1nc2n(n1)C(c1ccccc1)C=C(c1ccccc1)N2)c1ccco1 (centres undefined),-2.8,-22.8*,13.2,nt,-20.2,1
COc1cc(C)nc(N2CCC(C(=O)NC3CCCCC3)CC2)n1,13.6,105.2,0.2,nt,2.6,1
Cc1ccc(Oc2ccccc2)c(NC=O)c1,10.5,108.5,4.7,36.0*,-7.1,0.9
COc1ccc(-c2nc(CSCC(=O)N3CCN(C(=O)c4ccco4)CC3)c(C)o2)cc1OC,3.9,69.9,13.8,nt,7.6,1
COc1ccc(S(=O)(=O)NCc2ccc(C(=O)O)cc2)cc1,3.9,95.9,13.2,nt,0.4,0.8
COc1ccc(N2CCN(CCCNC(=O)c3cc4sccc4n3C)CC2)cc1,-0.2,124.0,4.8,nt,6.8,1
CCCCn1c(SCC(=O)Nc2cc(NC(=O)c3ccco3)ccc2C)nc2ccccc2c1=O,9.3,-15.9*,6.3,84.3,-0.1,0.9
COc1cc2nc(N3CCN(C(=O)C4COc5ccccc5O4)CC3)nc(N)c2cc1OC (centres undefined),-4.8,92.2,6.4,91.4,-139.0,0.9
Cc1cc(C)nc(SCc2nnc(SCC(=O)Nc3ccccc3C)n2Cc2ccco2)n1,5.4,86.3,10.0,74.8,1.3,0.9
Cc1ccc(-n2nc3c(c2NC(=O)c2ccc(S(=O)(=O)N4CCOCC4)cc2)CSC3)c(C)c1,4.0,79.4,15.8,88.3,4.4,0.9
O=C(Nc1cccc(NS(=O)(=O)c2ccc(S(=O)(=O)NC3CC3)cc2)c1)c1ccccn1,3.3,55.8,11.2,82.9,2.9,0.9
COc1ccccc1-c1cc(C(F)(F)F)nc(S(=O)(=O)CCCC(=O)N2CCCCC2C)n1 (centres undefined),-6.7,-17.1*,3.5,37.7*,-12.6,1
Clc1cccc(-c2nnc(-c3ccccc3)o2)c1,0.2,-8.2*,10.7,18.3*,3.7,nt
Nc1c(C(=O)NCc2ccc3c(c2)OCO3)c2nc3ccccc3nc2n1CCCN1CCOCC1,-3.7,3.8*,13.0,107.0,-194.2,0.9
CN1CCN(CC#CCn2c3ccccc3c3ccccc32)CC1,7.3,82.3,-2.7,94.7,1.2,0.9
